Measurements taken from article PMC2928052 (Journal of medicinal chemistry, 2010).
Entries after “also recorded” stand apart in the source; their conditions may differ.

Tests used:
[1] = target: HIV-1 FSS RNA (upper stem-loop of the HIV-1 frameshift-stimulating RNA); assay: Fluorescence titration of compound into 5′-Cy3-labeled RNA; type: binding, HIV-1 (group M subtype D); conditions: Table 2, average ± standard deviation of 3 replicate titrations
[2] = tested on: biotinylated HIV-1 FSS RNA; assay: SPR binding kinetics, RNA immobilized on streptavidin-coated CM5 chip; conditions: 1X PBS, 5 mM MgCl2, 0.005 % Tween-20, 1:1 global fit to six sensorgrams
[3] = target: unrelated RNA hairpin (entry 11); assay: Fluorescence titration, Table 1 entry 11; type: binding
How it was run: (§1)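 5′-Cy3-labelled oligonucleotide (400 or 500 nM) in 1X PBS pH 7.2 was heated to 65 °C for 4 min, MgCl2 was added, and the sample was cooled slowly to RT. Test compound was titrated in (100 nM–10 μM), with ≥10 min equilibration per addition. Excitation was 550 nm and emission was read at 564.1 nm. Dilution-corrected ΔFU was fit to a 1-site ligand-depletion model, with ≥2 titrations.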

[4] = tested on: HIV-1 FSS with single mutation in the loop region (entry 7); assay: Fluorescence titration, Table 1 entry 7; type: binding; conditions: entry 7, single mutation in the loop region
[5] = target: unrelated RNA hairpin (entry 10); assay: Fluorescence titration, Table 1 entry 10; type: binding
How it was run: as §1

[6] = target: DNA homolog of the HIV-1 FSS (entry 9); assay: Fluorescence titration, Table 1 entry 9; type: binding
How it was run: as §1

[7] = tested on: HIV-1 FSS with multiple mutations in the loop region (entry 8); assay: Fluorescence titration, Table 1 entry 8; type: binding; conditions: entry 8, multiple mutations in the loop region
[8] = target: unrelated RNA hairpin (entry 10); conditions: Table 1 entry 10; compound immobilized on chip; previously reported; cited from earlier work

Molecule | KD [1] | Association rate (kon) [2] | Dissociation rate (koff) [2] | Binding constant (KD), Solution [3] | reduction in the binding relative to HIV-1 FSS [4] | Binding constant (KD), Solution [5] | Binding constant (KD), Solution [6] | reduction in the binding relative to HIV-1 FSS [7] | Binding constant (KD), SPR [8]
(Cys-Pro-Phe)2 (disulfide) [Compound 5] | completely ablated binding; also recorded: No Binding |  |  |  |  |  |  |  | 
NC[C@@H]1O[C@H](O[C@H]2[C@@H](O)[C@H](O[C@@H]3[C@@H](O)[C@H](N)C[C@H](N)[C@H]3O[C@H]3O[C@H](CN)[C@@H](O)[C@H](O)[C@H]3N)O[C@@H]2CO)[C@H](N)[C@@H](O)[C@@H]1O [Neomycin, neomycin, reference compound] |  | too rapid to determine accurately | too rapid to determine accurately |  |  |  |  |  | 
(Cys-Pro-Phe)2 (disulfide) [Compound 1] |  | 1790 M⁻¹ s⁻¹ | 0.0141 s⁻¹ | No saturable binding | 2 fold | No saturable binding | No saturable binding | 4 fold | No binding
